# Bioassay records as filed in PubChem.
# Sampled rows, rich in hits. Any-hit rate of the full collection: about 2.1%.
# CXCR6 inh: blocks human CXCR6 beta-arrestin recruitment; O00574; CHO-K1 PathHunter CXCR6 beta-arrestin, luminescence; inhibition, % at 20 µM; actives 0.36% (n = 360,000); in the data active = inhibition above about 34%, passing the limit was not always enough;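 also: antagonist mode with CXCL16 agonist at 10 nM final; 0% = 10 nM CXCL16 with DMSO and 100% = unstimulated wells without agonist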
# Target sequence (O00574 whole entry, looked up): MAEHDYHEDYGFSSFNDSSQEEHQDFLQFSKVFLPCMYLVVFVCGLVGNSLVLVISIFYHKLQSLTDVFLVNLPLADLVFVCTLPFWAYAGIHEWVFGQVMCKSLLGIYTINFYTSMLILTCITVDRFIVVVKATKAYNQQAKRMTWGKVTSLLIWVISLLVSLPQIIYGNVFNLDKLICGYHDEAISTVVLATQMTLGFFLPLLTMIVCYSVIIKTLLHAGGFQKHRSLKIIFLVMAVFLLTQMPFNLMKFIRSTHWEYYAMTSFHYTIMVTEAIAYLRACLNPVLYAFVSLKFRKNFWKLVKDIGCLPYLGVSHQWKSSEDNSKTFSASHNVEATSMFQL
# CCR6 antagonist: blocks CCL20-driven beta-arrestin recruitment at human CCR6; CHO-K1 CCR6 PathHunter beta-arrestin, luminescence, CCL20-stimulated; AID 493098; P51684; inhibition, % at 20 µM; actives 0.49% (n = 340,000);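 active = compounds whose inhibition of the agonist-driven luminescence signal at 20 µM reaches about 50%, limit read from the data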;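 also: cells stimulated with CCL20 at 14 nM final; plate controls were DMSO with CCL20 for no effect and DMSO without agonist for full effect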
# HTR2A ag: agonists of mouse serotonin 5-HT2A receptor (HTR2A); CHO-K1 mHTR2A beta-arrestin complementation, luminescence; percent of 30 µM serotonin response; P35363; actives 0.66% (n = 360,000); activation, % at 7.6 µM;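 active = activation above a run cutoff, the mean activation of all tested compounds plus 3 SD, cut at about 14% in these data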;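 also: 0% = plate median of compound wells and 100% = 30 µM serotonin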
# EBI2 antag: EBI2 (human) antagonism | EBI2 beta-arrestin recruitment, luminescence, 7a,25-OHC stimulated | inhibition, % at 5 µM | actives 0.81% (n = 360,000) | AID 651636; in the data active = inhibition above about 38%;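 also: enzyme fragment complementation signal reports receptor beta-arrestin coupling in cells; 0% = agonist plus DMSO wells and 100% = wells without agonist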
# Target sequence (P32249 whole entry, looked up, the tested form may be a part): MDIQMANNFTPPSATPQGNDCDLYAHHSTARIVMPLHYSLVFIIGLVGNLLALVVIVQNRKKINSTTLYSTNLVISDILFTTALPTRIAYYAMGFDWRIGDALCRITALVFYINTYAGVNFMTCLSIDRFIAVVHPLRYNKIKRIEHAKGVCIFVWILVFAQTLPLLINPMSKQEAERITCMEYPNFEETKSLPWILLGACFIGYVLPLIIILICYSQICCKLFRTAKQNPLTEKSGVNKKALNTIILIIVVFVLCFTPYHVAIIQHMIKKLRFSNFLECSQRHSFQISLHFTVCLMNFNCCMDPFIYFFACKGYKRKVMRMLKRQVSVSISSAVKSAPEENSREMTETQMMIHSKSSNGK
# APJ agonist: APJ receptor agonism; P35414; CHO-K1 APJ PathHunter beta-arrestin, luminescence; 0% DMSO wells, 100% apelin; activation, % at 20 µM; actives 0.11% (n = 330,000);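 active = activation more than six SD over the plate average, tested at 20 µM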;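 also: 0% = DMSO alone and 100% = apelin-13 at 10 nM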
#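 Assay system: CHO-K1 APJ beta-arrestin complementation cell line / Compound: single test compound dose, 20 µM final, 1% DMSO / Times: overnight seeding, 90 min compound at 25 °C, 1 h detection / Technique: beta-gal luminescence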
# APJ antagonist: antagonists of human APJ apelin receptor. inhibition, % at 20 µM. P35414. CHO-K1 APJ beta-arrestin complementation, luminescence. actives 0.32% (n = 330,000);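 active = inhibition above about 40% at 20 µM, limit read from the data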;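 also: cells challenged with 10 nM apelin-13 agonist together with compound; plate controls were apelin-13 plus DMSO wells for no effect and DMSO wells lacking apelin-13 for full effect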
# MOR ag counter: counter-screen for mouse HTR2A agonists: human mu opioid receptor agonists; shares compounds with HTR2A ag; U2OS OPRM1 beta-arrestin PathHunter, luminescence; DMSO 0%, DAMGO 9.3 µM 100%; activation, % at 9.3 µM; actives 5.3% (n = 2,300); AID 624380;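 active = mean activation above the mean of DMSO-only wells plus 3 SD, cut at about 0.5% in these data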
# HTR2A ag conf: mouse HTR2A agonism confirmed | shares compounds with HTR2A ag | CHO-K1 PathHunter beta-arrestin recruitment, luminescence; DMSO 0%, 30 µM serotonin 100% | activation, % at 7.6 µM | actives 19% (n = 2,300);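 active = mean activation across triplicates above the hit threshold derived in the original primary screen, cut at about 15% in these data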
# * = called active by the depositor; · = not tested or not shown; ! = not active in a repeat.
SMILES,CXCR6 inh,CCR6 antagonist,HTR2A ag,EBI2 antag,APJ agonist,APJ antagonist,MOR ag counter,HTR2A ag conf
CCOC(=O)C1CCN(S(=O)(=O)c2ccc3[nH]c(=O)oc3c2)CC1,-1.8,8.1,-1.1,-4.1,-1.3,1.9,·,·
CC1CCN(c2nc3c(c(=O)[nH]c(=O)n3C)n2CCSc2ncccn2)CC1,4.3,4.4,60.1*,-2.1,·,·,-0.5,-3.2
N#Cc1ccc(-c2ccccc2)nc1SCCN1CCOCC1,3.0,8.5,-6.1,-4.8,-0.4,9.7,·,·
COc1ccc(NC(=O)Cn2c(=O)oc3cc(S(=O)(=O)N4CCCC4)ccc32)c(OC)c1,1.8,15.4,1.4,1.9,-7.0,10.8,·,·
N#Cc1ccc(OCC(=O)N2CCCC2=O)cc1,-17.4,4.4,15.2*,-2.6,-1.4,0.0,0.7*,2.1
CC(C)(C)NC(=O)CSc1nncn1-c1ccccc1,0.0,-6.6,0.1,-2.0,-1.3,9.1,·,·
S=c1[nH]nc(CSCc2ccccc2Cl)n1C1CCCCC1,10.3,-4.6,29.3*,3.6,·,·,-0.3,-1.2
O=C(COc1ccccc1)Nc1nnc(-c2ccc(F)cc2)o1,7.9,1.1,16.8*,-1.0,-2.3,-7.4,-0.6,2.5
COc1cc(CN2CCN(Cc3c[nH]c4ccccc34)CC2CCO)cc(OC)c1 (centres undefined),1.7,5.1,19.4*,-4.4,-1.9,-5.6,-0.5,4.8
CCC1(c2ccc(F)cc2)NC(=O)N(CC(=O)Nc2ccccc2C)C1=O (centres undefined),2.7,2.5,14.5*,-14.9,1.6,-3.1,-0.7,-3.5
Cc1ccc(S(=O)(=O)Nc2c(C)n(C)n(-c3ccccc3)c2=O)cc1C(=O)OCC(=O)N1CCCC(C)C1 (centres undefined),-14.1,3.3,16.0*,2.1,-2.9,13.5,-0.6,1.4
CC(C)[C@H](NC(=O)C1CC(=O)N(c2ccc3c(c2)OCCO3)C1)C(=O)NC1CCCC1 (some centres undefined),-3.9,15.5,21.8*,-5.3,-2.1,-7.0,-0.6,-2.6
O=S(=O)(c1cccs1)N1CCN(c2ccc(Cl)cc2)CC1,-0.6,2.6,5.3,2.8,2.1,-39.1,·,·
Cc1ccc2cccc(OCC(=O)N(C)CC(=O)Nc3ccc(F)cc3)c2n1,4.3,9.9,-10.2,-6.9,0.6,18.4,·,·
Cc1ccc2cc(CCNC(=O)C(C)C)c(=O)[nH]c2c1C,-1.6,9.4,16.2*,-7.2,-1.6,-16.9,-0.7,-5.5
O=C(Cn1cncn1)N/N=C/c1ccncc1,4.1,4.3,23.1*,-7.6,-1.8,-15.4,0.3,3.0
CCOc1ccc(/C=N/N2C(C)CCCC2C)cc1 (centres undefined),1.6,-0.7,17.5*,-7.1,-3.0,-7.7,-0.6,-2.1
Cc1ccccc1NC(=O)c1ccc(NC(=O)C2CC(=O)OC23CCCCC3)cc1 (centres undefined),-0.2,-1.9,-3.3,-5.5,·,·,·,·
C=CC[C@@H](CC(=O)N(CCO)Cc1ccccc1)C(=O)NC[C@@H](OC(=O)[C@@H](CC=C)Cc1ccc(F)cc1)c1ccccc1,23.0,14.5,2.9,20.3,-3.6,-2.6,·,·
Nc1cccc2c(O)cccc12,-9.1,-10.8,-2.8,-2.2,5.3,-23.2,·,·
O=C(c1ccccc1)N1CCN(Cc2ccccc2)CC1,-1.4,5.1,3.2,-0.8,-2.7,12.1,·,·
Cc1cc(C)c(C)c(OCC(=O)N2CCN(c3ccccn3)CC2)c1,4.4,12.0,-6.0,4.6,-2.9,-10.8,·,·
CCNC(=O)C1CCCN1C(=O)C(CCCN=C(N)N)NC(=O)C(CC(C)C)NC(=O)C(Cc1cn(Cc2ccccc2)cn1)NC(=O)C(Cc1ccc(O)cc1)NC(=O)C(CO)NC(=O)C(Cc1c[nH]c2ccccc12)NC(=O)C(Cc1cnc[nH]1)NC(=O)C1CCC(=O)N1 (centres undefined),1.5,-4.8,-0.2,-1.8,2.6,-7.6,·,·
N#Cc1c(N)n(-c2ccc(N)cc2)c2nc3ccccc3nc12,2.1,11.9,-4.5,-6.1,-2.6,5.3,·,·
O=C(NCc1ccc(F)cc1)c1cc(C2CCCCN2C(=O)c2ccc(Cl)cc2)on1 (centres undefined),5.6,·,15.1*,11.9,·,·,-0.7,-5.7
SMILES,CXCR6 inh,CCR6 antagonist,HTR2A ag,EBI2 antag,APJ agonist,APJ antagonist,MOR ag counter,HTR2A ag conf
CN1CCN(S(=O)(=O)c2cccc(C(=O)Oc3cccc(C#N)c3)c2)CC1,3.8,-7.3,2.7,-19.0,2.5,3.0,·,·
CCOC(=O)N1CCC(N(C(=O)Nc2ccc(Cl)c(Cl)c2)C(C)CC)CC1 (centres undefined),-5.2,-5.3,15.5*,1.3,0.7,-1.4,-0.1,-2.1
COC(=O)[C@]12CCCCC=C1N(Cc1cccc3ccccc13)C(=O)[C@H](CC(=O)N1CCC(c3ccccc3)CC1)C2,-1.1,·,-0.4,9.1,·,·,·,·
Cc1nc(SCC(=O)N2CCN(C(=O)c3cccs3)CC2)c2c(C)c(C)sc2n1,-11.5,12.6,16.1*,-10.1,-2.2,-2.4,-0.5,1.2
Cc1c(NC(=O)C2CC(c3ccc(F)cc3)=NO2)c(=O)n(-c2ccccc2)n1C (centres undefined),-3.0,18.4,14.6*,1.9,-0.3,-23.7,-0.3,2.1
CCOc1ccc2nc(-c3ccccc3)[nH]c2c1,-2.7,0.9,-2.0,2.2,3.5,1.8,·,·
Cc1ccc(P(=O)(CO)c2ccc(C)cc2)cc1,-3.5,-5.2,15.5*,-4.2,-3.6,15.0,-0.6,-4.9
C=CCN1C=CC(=CC=C(C#N)C#N)C=C1,12.7,13.0,5.6,15.3,0.9,16.5,·,·
CC(=O)OCCOc1nc(N(C)C)nc(N(C)C)n1,-3.6,-14.6,-0.8,1.0,-2.4,-2.0,·,·
O=C(c1ccc(Cl)s1)N1CCCC(N2CCN(c3ccc(F)cc3)CC2)C1 (centres undefined),-6.4,20.9,-8.1,0.4,7.9,4.4,·,·
CCC(C)NC(=O)C1CCN(S(=O)(=O)c2cc([N+](=O)[O-])ccc2Cl)CC1 (centres undefined),-9.3,-6.9,24.1*,0.0,7.4,-75.2,0.2,-2.0
OC(COc1ccc(OCC(O)CN2CCCCC2)cc1)CN1CCCCC1 (centres undefined),-13.1,0.6,16.8*,-1.5,0.8,-0.2,-0.7,-4.1
CCCCN1C(=O)C(CC(=O)NCc2cccc3ccccc23)CC(C(=O)N2CCOCC2)=C1C (centres undefined),6.4,·,14.6*,-6.1,·,·,-0.3,4.1
CCOC(=O)[C@H]1[C@H]2COc3ccc(Cl)cc3[C@@H]2N2C(=O)c3ccc(C)cc3NC(=O)[C@@]12C,-2.7,10.7,14.5*,-3.3,-5.0,-6.2,-0.5,-3.3
